Screening data: PubChem BioAssay, Johns Hopkins Ion Channel Center
KCNK9 inh: blocks the human KCNK9 two-pore domain potassium channel; HEK293 KCNK9, FluxOR thallium flux fluorescence; active compounds read low; B-score at 10 µM; Q9NPC2; AID 488922; 310,000 tested, 1.2% active;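 active = ratio B-score over 3 SD below the library mean, with starting fluorescence within 5 SD of its mean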;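 note: negative B-score means less thallium flux so channel inhibition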
Target sequence (Q9NPC2 whole entry, looked up, the tested form may be a part): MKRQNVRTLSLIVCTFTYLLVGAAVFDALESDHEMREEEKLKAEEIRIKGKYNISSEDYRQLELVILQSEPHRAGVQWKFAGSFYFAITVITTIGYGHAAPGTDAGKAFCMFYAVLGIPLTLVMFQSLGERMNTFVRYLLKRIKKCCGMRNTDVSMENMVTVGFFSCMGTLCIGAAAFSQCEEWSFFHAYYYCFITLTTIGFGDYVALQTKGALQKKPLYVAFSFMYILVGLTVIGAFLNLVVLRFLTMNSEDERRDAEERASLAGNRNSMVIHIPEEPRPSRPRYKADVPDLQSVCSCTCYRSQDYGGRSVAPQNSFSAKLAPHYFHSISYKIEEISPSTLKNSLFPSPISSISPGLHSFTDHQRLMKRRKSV
KCNK3 block: human KCNK3 channel inhibition, primary screen | 340,000 tested, 0.84% active | CHO-KCNK3 thallium flux, FluxOR fluorescence; active compounds read low | O14649 | B-score at 10 µM;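 active = B-score under library mean minus 4 SD, starting fluorescence ratio at most library mean plus 5 SD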;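 note: more negative B-score means stronger inhibition of thallium flux through KCNK3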
KCNQ1 pot: human KCNQ1 channel potentiation or activation; CHO-K1 KCNQ1, thallium flux FluxOR fluorescence; active compounds read high; B-score at 10 µM; 310,000 tested, 0.35% active;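 active = fluorescence ratio B-score, a plate-corrected score, at least three library SD, with initial intensity B-score within 5 SD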
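assay system = KCNQ1-transfected CHO-K1 cells | medium = assay buffer with matched DMSO | probe or stimulus = depolarizing K+/Tl+ stimulus, K2SO4 and Tl2SO4 each 12.5 mM in 5x stock | dosing = single dose | incubation = dye 90 min, compound 20 min, room temperature | detection = kinetic FluxOR fluorescence, 10 s baseline plus 110 s post-stimulus | evaluation = ratio B score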
KCNQ1 inh: blocks the human KCNQ1 potassium channel | P51787 | CHO-K1 KCNQ1, FluxOR thallium flux fluorescence; active compounds read high | B-score at 10 µM | 310,000 tested, 1.3% active | AID 2642;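 active = compounds whose thallium flux B-score, printed positive for inhibition, exceeds three library SD while starting fluorescence stays within three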;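 note: channel opened by potassium depolarization with thallium stimulus after 20 min compound exposure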
Kir21 inh: inhibitors of mouse Kir2.1 inward-rectifier potassium channel. 310,000 tested, 0.85% active. AID 1672. HEK293-Kir2.1, FluxOR thallium flux fluorescence; active compounds read low. P35561. B-score at 10 µM;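 active = fluorescence ratio B-score at or below minus 3 SD of library scores, with starting-brightness B-score within 2 SD, cut at about -4.2 in these data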;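 note: channel flux triggered by added potassium and thallium sulfate stimulus; B-score of peak minus minimum fluorescence over baseline after thallium stimulus; more negative B-score means stronger Kir2.1 block with less thallium influx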
hERG protect: hERG (human) protection from proarrhythmic block; 310,000 tested, 0.51% active; CHO-hERG, FluxOR thallium flux, dofetilide IC70 present; AID 1511; activation (rescue from dofetilide block), less the hit threshold, % at 10 µM;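 active = activation above the mean of controls blocked by dofetilide plus 5 SD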;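 note: thallium influx through hERG after potassium depolarization seen as dye fluorescence rise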
KCNK3 inh conf: confirmation of human KCNK3 two-pore domain potassium channel inhibitors; AID 651638; ratio percent of control, % at 10 µM; CHO-KCNK3 thallium flux, FluxOR fluorescence; 0% buffer, 100% carvedilol maximal block; shares compounds with KCNK3 block; 2,400 tested, 99% active;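 active = ratio percent of control, averaged over triplicates, above buffer control mean plus 5 SD, cut at about 64% in these data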;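 note: ratio is the fluorescence rise from min to max over baseline after thallium stimulus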
KCNK3 uninduced: counter-screen for KCNK3 inhibitors: effect in non-induced cells; shares compounds with KCNK3 block; non-induced KCNK3 parental cells, FluxOR thallium flux; active compounds read low; thallium flux ratio (lower = more inhibition) at 10 µM; 2,400 tested, 40% active; AID 651747;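 active = thallium flux ratio, averaged over three wells, more than 5 SD below the buffer control mean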;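 note: host cells are CHO cells without KCNK3 induction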
Large screens that a line does not name were inactive (follow-up assays come after a bar, where shown). Sampled rows, rich in hits. Any-hit rate of the full collection: about 3.8%.

O=C(Nc1ccccc1N1CCCC1)C1CCN(S(=O)(=O)c2cccc(C(F)(F)F)c2)CC1	none
Cc1sc2ncnc(N3CCC(C(=O)Nc4nc(-c5cccs5)cs4)CC3)c2c1C	KCNK3 block -8.93 | KCNK3 inh conf 94.3 | KCNK3 uninduced inactive
Cc1ccc(CN2CCSc3ccc(C(=O)NCC4CCCO4)cc32)cc1 (stereo not drawn)	none
CCc1noc(C)c1C(=O)OC(C)C(=O)Nc1cc([N+](=O)[O-])ccc1OC (stereo not drawn)	none
Cc1ccccc1-n1nnnc1SCc1ncc(-c2ccccc2)o1	KCNK3 block -9.4 | KCNK3 inh conf 99 | KCNK3 uninduced inactive
CCN1CCN(c2ccc(NC(=O)COc3ccc(Cl)cc3C)cc2)CC1	none (no result: KCNK9 inh, KCNQ1 pot, KCNQ1 inh, Kir21 inh, hERG protect)
O=C(CN1CCN(c2cccc(C(F)(F)F)c2)CC1)NCc1ccccc1	none
CCN(CC)CCCNC(=O)c1cc2c(Cl)nc3ccccc3c2s1	none
COc1ccc(OC)c(C2NC(=O)N(C)C(C)=C2C(=O)OCc2ccccc2)c1 (stereo not drawn)	KCNK3 block -9.28 | KCNK3 inh conf 140.7 | KCNK3 uninduced 0.105
NC(=O)C1CCCN(C(=O)c2ccc3c(c2)NC(=O)CS3)C1 (stereo not drawn)	none (no result: KCNK9 inh, KCNQ1 pot, KCNQ1 inh, Kir21 inh, hERG protect)
CC1(C)Cc2c(C#N)c(SCCO)nc(N3CCOCC3)c2CO1	none
COc1ccc(OC)c(NC(=O)Cc2coc3ccc(C)cc23)c1	none
